Where “and” joins values, the source holds several entries; their conditions need not be identical. Equal values may be shown once. Calls of active or inactive are those of the source. Unless noted, the rule behind the calls is not given here.

The record followed here is PubChem BioAssay.

The target of experiment [1] is Pantothenate synthetase (Mycobacterium tuberculosis (strain ATCC 25618 / H37Rv)) (UniProt P9WIL5). The experiment can be described thus: Recombinant Mtb pantothenate synthetase (PanC) inhibitors, coupled enzyme, confirmatory (AID 375).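 Note: 0% = full reaction with vehicle and 100% = no enzyme background.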 Particulars: coupled enzyme assay; at 10 µM, stronger effect = higher value.
Pantothenate synthetase (Mycobacterium tuberculosis (strain ATCC 25618 / H37Rv)), sequence (P9WIL5 whole entry, looked up): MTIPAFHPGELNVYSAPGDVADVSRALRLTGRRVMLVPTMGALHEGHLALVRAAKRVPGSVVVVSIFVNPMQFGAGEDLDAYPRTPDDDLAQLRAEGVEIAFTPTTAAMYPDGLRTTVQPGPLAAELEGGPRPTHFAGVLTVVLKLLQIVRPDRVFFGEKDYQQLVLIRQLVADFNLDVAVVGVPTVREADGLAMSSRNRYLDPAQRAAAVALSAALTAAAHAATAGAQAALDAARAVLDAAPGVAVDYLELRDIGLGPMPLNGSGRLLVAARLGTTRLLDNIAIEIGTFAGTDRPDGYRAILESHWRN
Experiment [2] is described as follows: reducers of endogenous Her2 protein level, primary screen, SKBR3 breast tumor cells, AlphaScreen, ATP viability (AID 461;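 active = Her2 level under about 52% in both replicate screens, with viability over 70% of control, limit read from the data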;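 for Her2 level: lower value means less Her2 protein in the cells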;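 for viability: percent of carrier control wells set as 100% viability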). The following applies: 18-24 h, measured here: SKBR3 viability, ATP luminescence, at 10 µM. For orientation: Bead proximity is the source of the signal in Alpha formats.
For experiment [3], the target named is Receptor tyrosine-protein kinase erbB-2 (Homo sapiens) (UniProt P04626). The experiment is described as above. Particulars: 18-24 h, at 10 µM, stronger effect = lower value.
Receptor tyrosine-protein kinase erbB-2 (Homo sapiens), sequence (P04626 whole entry, looked up): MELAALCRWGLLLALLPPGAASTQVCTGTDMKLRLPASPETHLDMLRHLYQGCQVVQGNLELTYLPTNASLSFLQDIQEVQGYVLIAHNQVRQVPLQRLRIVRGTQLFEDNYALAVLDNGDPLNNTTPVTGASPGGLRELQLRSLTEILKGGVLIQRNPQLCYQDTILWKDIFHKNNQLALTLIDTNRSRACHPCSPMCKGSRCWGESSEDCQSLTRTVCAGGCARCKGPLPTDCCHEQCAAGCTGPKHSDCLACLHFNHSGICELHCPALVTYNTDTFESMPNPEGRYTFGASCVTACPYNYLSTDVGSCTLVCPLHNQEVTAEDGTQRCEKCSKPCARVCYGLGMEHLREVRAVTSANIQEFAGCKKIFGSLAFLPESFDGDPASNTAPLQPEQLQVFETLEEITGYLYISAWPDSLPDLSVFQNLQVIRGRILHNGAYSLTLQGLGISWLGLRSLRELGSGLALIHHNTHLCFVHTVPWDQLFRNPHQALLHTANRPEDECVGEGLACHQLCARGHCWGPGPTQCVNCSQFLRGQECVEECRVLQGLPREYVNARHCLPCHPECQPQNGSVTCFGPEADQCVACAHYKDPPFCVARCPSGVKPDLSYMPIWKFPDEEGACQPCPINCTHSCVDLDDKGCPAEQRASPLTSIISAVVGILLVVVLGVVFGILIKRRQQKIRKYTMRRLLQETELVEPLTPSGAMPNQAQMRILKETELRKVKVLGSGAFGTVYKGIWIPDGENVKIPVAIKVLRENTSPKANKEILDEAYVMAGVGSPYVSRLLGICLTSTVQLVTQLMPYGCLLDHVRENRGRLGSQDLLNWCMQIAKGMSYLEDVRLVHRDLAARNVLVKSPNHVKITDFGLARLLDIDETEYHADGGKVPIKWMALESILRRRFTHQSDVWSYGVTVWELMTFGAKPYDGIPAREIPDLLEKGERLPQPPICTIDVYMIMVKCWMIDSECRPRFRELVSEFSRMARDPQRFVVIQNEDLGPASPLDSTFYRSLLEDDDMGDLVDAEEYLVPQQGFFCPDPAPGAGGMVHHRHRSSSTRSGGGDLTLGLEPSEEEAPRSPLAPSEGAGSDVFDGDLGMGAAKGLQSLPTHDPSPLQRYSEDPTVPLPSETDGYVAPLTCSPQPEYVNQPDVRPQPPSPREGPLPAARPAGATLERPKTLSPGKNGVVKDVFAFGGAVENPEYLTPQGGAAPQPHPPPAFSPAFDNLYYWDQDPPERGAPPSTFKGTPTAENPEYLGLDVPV
Experiment [4] can be described thus: SK-BR-3 cell growth inhibitors, pilot screen, 24 h, human (AID 572;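 active = viability at or below 10% of carrier control in both of two separate runs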;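 note: compound exposure lasted between 18 and 24 h rather than exactly 24 h; 100% = carrier-treated control wells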). The following applies: SK-BR-3 viability, CellTiter-Glo luminescence, at 10 µM, stronger effect = lower value.
Experiment [5] can be described thus: HUVEC growth inhibition – cell-based, human, primary screen (AID 575;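 active = viability at or below 30% in both replicate assays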;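 note: 100% = median of untreated cell wells with 0.1% DMSO on each plate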). Particulars: HUVEC proliferation, CellTiter-Glo luminescence, 72 h; at 10 µM; stronger effect = lower value. Summed up: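 Test system: primary human umbilical vein endothelial cells; medium: endothelial basal medium with 2% FBS plus growth supplements; dosing: 10 µM compound only; times: 72 h treatment at 37 °C; signal: CTG luminescence; read-out: % viability relative to median vehicle-well signal on each plate; control set: vehicle and MePR control wells; plate: 384-well, collagen-coated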
(In general: ATP-based viability assays read luminescence as a measure of living cells.)

Experiment [6] in a line: growth inhibitors of H69AR lung tumor, primary screen, human, duplicate replicates (AID 580;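 active = viability at or under a set limit in both replicates, limit being median viability minus 3 SD, cut at about 48% in these data, passing the limit was not always enough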;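 note: 100% = mean luminescence of untreated wells and 0% = no signal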). The following applies: H69AR lung tumor cells viability, ATP luminescence, 72 h; at 10 µM; stronger effect = lower value.
Experiment [7] can be described thus: reversal of MRP1-mediated doxorubicin resistance, pilot screen, H69AR cells, doxorubicin co-treatment (AID 601;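 active = viability loss from added drug above about 55%, and viability with drug at most 40%, in both replicates, limit read from the data, passing the limit was not always enough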). Particulars: CellTiter-Glo, 72 h, at 10 µM; for differential viability (reversal): stronger effect = higher value.
The mark [8] stands for this setting: H69AR cells + 2 uM doxorubicin, measured here: viability with 2 uM doxorubicin, stronger effect = lower value.
The mark [9] stands for this setting: H69AR cells, compound alone cytotoxicity.

As usually defined, the inhibition is the share of the control response that was lost under treatment. Take `Nc1nc(-c2ccc(Br)s2)c(Br)s1`: the inhibition in experiment [1] was 2% (inactive).

As for `Cn1c(=O)c2c(nc(CN3CCOCC3)n2CC(O)CO)n(C)c1=O` (stereo not drawn), the inhibition in experiment [1] was 8% (inactive).

Take `O=C(Nc1ccccc1C(=O)O)c1cccc(NC(=O)c2ccc(Br)o2)c1`: in experiment [1], the inhibition was 0% (inactive).

Regarding `CCOC(=O)C(NC(=O)Nc1ccccc1)(OCC)C(F)(F)F` (stereo not drawn), the inhibition in experiment [1] is 0% (inactive).

Turning to `N#Cc1ccc(CSc2nnc(-c3cnccn3)o2)cc1`, the inhibition in experiment [1] was 5% (inactive).

For `Cc1c(NC(=O)CCc2ccc(S(=O)(=O)N3CCOCC3)cc2)c(=O)n(-c2ccccc2)n1C`, the inhibition in experiment [1] was 2% (inactive).

As to `CC1(C)CC(=O)C(C=Nc2ccc3c(c2)OCO3)=C(O)C1`, in experiment [1], the inhibition was 7% (inactive).

`COCCn1nnnc1C(C(C)C)N(Cc1cccnc1)Cc1ccccc1Cl` (stereo not drawn): the inhibition in experiment [1] was 2% (inactive).

Consider `CCNc1nc(N2CCCCC2)nc(-n2nnc(C(=O)OCC)c2C)n1`, for which, in experiment [1], the inhibition was 2% (inactive).

`Cc1cccc(N2CCN(C(=O)C3CCCN(S(=O)(=O)c4cnc[nH]4)C3)CC2C)c1` (stereo not drawn): the inhibition in experiment [1] was 0% (inactive).

Turning to `CCC(C(=O)OCC(=O)Nc1c(C)n(C)n(-c2ccccc2)c1=O)c1ccccc1` (stereo not drawn), the inhibition in experiment [1] was 2% (inactive).

Regarding `COC(=O)c1ccc(-c2ccco2)n1Cc1nc(-c2ccc(OC)c(OC)c2)oc1C`, in experiment [1], the inhibition was 2% (inactive).

As to `O=C(CN(CCc1ccccc1)C(=O)CNS(=O)(=O)c1ccccc1)NCC1CCCO1` (stereo not drawn), the inhibition in experiment [1] is 0% (inactive).

For the compound `Cc1cc(C)n(CCc2nc(-c3cccs3)cs2)n1`, the inhibition in experiment [1] is 2% (inactive).

Consider `CC(C)(C)c1ccc(C(=O)N2CCC(C(=O)NCc3ccncc3)CC2)cc1`, for which the inhibition in experiment [1] is 0% (inactive).

Consider `Cc1nnc(SCC(=O)N2CCC(C(=O)Nc3nccs3)CC2)n1Cc1ccccc1`, for which the inhibition in experiment [1] was 0% (inactive).

Consider `O=C(OCc1cc2ccccc2[nH]c1=O)c1ccncc1`, for which the inhibition in experiment [1] is 7% (inactive).

Usually viability stands for a read-out of living cells in per cent, often relative to untreated cells. On to `CC(C)N(CCC(C(N)=O)(c1ccccc1)c1ccccn1)C(C)C` (stereo not drawn), for which the inhibition in experiment [1] is 0% (inactive). The viability in experiment [2] was 85%; in experiment [4], 85% (inactive); in experiment [5], 121% (inactive); in experiment [6] it was 91.8% (inactive); in experiment [7] (setting [8]), 108%; in experiment [7] (setting [9]) it was 91.8%. Moreover, the Her2 level in experiment [3] is 114% (inactive). Also, the differential viability (reversal) in experiment [7] (H69AR cells + 2 uM doxorubicin) was -15.8% (inactive).

For the compound `COc1ccc(OC)c(C(C)NC=O)c1` (stereo not drawn), in experiment [1], the inhibition was 4% (inactive).

In the case of `O=C(NCc1ccc(Cl)cc1)c1ccc(COCC(F)(F)F)o1`, in experiment [1], the inhibition is 0% (inactive).

With `CC[C@@H]1C(=O)OC[C@@H]1Cc1cncn1C`, the inhibition in experiment [1] was 0% (inactive). For the same compound, the viability is 94% in experiment [2]; 94% (inactive) and 104% (inactive) in experiment [4]; 101% (inactive) and 91.9% (inactive) in experiment [5]; 102% (inactive) and 96% (inactive) in experiment [6]; 89.8% and 98.8% in experiment [7] (setting [8]); 102% and 96% in experiment [7] (setting [9]). Also, the Her2 level in experiment [3] is 107% (inactive). In addition, the differential viability (reversal) in experiment [7] (H69AR cells + 2 uM doxorubicin) was 12.4% (inactive) and -2.8% (inactive).

As to `CC(c1nnc(SCC(=O)Nc2sccc2C#N)n1-c1ccc(Cl)cc1)N(C)C` (stereo not drawn), in experiment [1], the inhibition was 0% (inactive).

Take `O=C(O)C1CC=CCC1C(=O)Nc1cccc(F)c1` (stereo not drawn): in experiment [1], the inhibition was 3% (inactive).

Take `CCN(CC)C(=O)Cn1c(=O)n(Cc2ccccc2Cl)c2c1c(=O)n(C)c(=O)n2C`: the inhibition in experiment [1] is 3% (inactive).

For `CN1CCC(=C2c3ccccc3C=Cc3ccccc32)CC1`, in experiment [1], the inhibition is 0% (inactive).

As to `O=C(Nc1ccccc1Cl)c1c(F)c(F)c(F)c(F)c1F`, the inhibition in experiment [1] is 6% (inactive).

As to `COc1ccc(N2CCN(C(=O)CSc3ccccc3)CC2)cc1`, in experiment [1], the inhibition was 6% (inactive).

For `Cc1noc(C)c1S(=O)(=O)N1CCCC(C(=O)NCCc2ccc(Cl)cc2)C1` (stereo not drawn), the inhibition in experiment [1] was 3% (inactive).

`O=C(CCCN1CCC2(CC1)C(=O)NCN2c1ccccc1)c1ccc(F)cc1`: the inhibition in experiment [1] was 1% (inactive). Further, the viability was 98% in experiment [2]; 98% (inactive) in experiment [4]; 96.2% (inactive) in experiment [5]; 87.8% (inactive) in experiment [6]; 97% in experiment [7] (setting [8]); 87.8% in experiment [7] (setting [9]). The Her2 level in experiment [3] was 65% (inactive). In addition, in experiment [7] (H69AR cells + 2 uM doxorubicin), the differential viability (reversal) was -9.21% (inactive).

In the case of `O=C(CCCNS(=O)(=O)c1ccccc1)NCc1ccco1`, the inhibition in experiment [1] was 0% (inactive).

On to `C[C@@]1(CO)[C@H](O)CC[C@@]2(C)[C@H]1CC[C@H]1C[C@@H]3C[C@@]12CC[C@]3(O)CO`, for which the inhibition in experiment [1] was 0% (inactive). Also, the viability was 108% in experiment [2]; 108% (inactive) in experiment [4]; 49.2% (inactive) in experiment [5]; 80.6% (inactive) in experiment [6]; 109% in experiment [7] (setting [8]); 80.6% in experiment [7] (setting [9]). Also, in experiment [3], the Her2 level was 81.5% (inactive). Further, the differential viability (reversal) in experiment [7] (H69AR cells + 2 uM doxorubicin) is -28.1% (inactive).
